# Source: PubChem BioAssay (several laboratories)
# Most compounds without a hit are left out; they make up all but 1% or so of the library.
# PDI inh: PDI (human) enzyme inhibition; P07237; hit rate 0.052% among 350,000; AID 588391; PDI insulin aggregation turbidity, A650, 90 min; inhibition, % at 10 µM;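 active means mean inhibition across replicates of 30% or more, whatever share of single replicates reach that level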
# VIM-2 inh: inhibitors of Pseudomonas aeruginosa VIM-2 metallo-beta-lactamase; purified VIM-2, nitrocefin hydrolysis, epi-absorbance fluorescence; inhibition, % at 5.6 µM; hit rate 0.89% among 290,000;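 active means inhibition above the mean of all tested compounds plus 3 SD, cutoff set per screening run, cut at about 7.5% in these data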;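 further: red hydrolysis product quenches plate fluorescence so inhibitors raise well fluorescence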
# PglD DTNB: PglD (C. jejuni) enzyme inhibition; purified PglD enzyme, DTNB colorimetric CoA detection; inhibition, % at 12.5 µM; hit rate 0.098% among 360,000; in the data active means inhibition above about 16%, passing the limit was not always enough
# IMP-1 inh-1: blocks Pseudomonas aeruginosa IMP-1 metallo-beta-lactamase; purified IMP-1, nitrocefin hydrolysis, epi-absorbance fluorescence; inhibition, % at 5.6 µM; hit rate 0.45% among 290,000;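 active means inhibition above the mean plus 3 SD of all compounds in the same screening run, cut at about 4.5% in these data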
#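 Material – recombinant IMP-1 enzyme, purified · Amount – IMP-1 0.2 nM before substrate addition · Medium – HEPES buffer pH 7.1 with ZnSO4 and Brij 35 · Timing – 25 °C, 15 min preincubation, 25 min reaction · Measured by – plate fluorescence quenching by hydrolysis product, ex 480/em 530 nm · Read-out – percent enzyme inhibition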
# ERp5 block: inhibitors of human ERp5; Q15084; ERp5 insulin aggregation, absorbance 650 nm, 90 min; inhibition, % at 9.99 µM; hit rate 0.05% among 350,000; AID 651711;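 active means mean replicate inhibition above about 25%, with every replicate also reaching it, limit read from the data, passing the limit was not always enough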
# PvdQ acylase: P. aeruginosa PvdQ acylase inhibition. purified PvdQ acylase, fluorescence plate reader. inhibition, % at 10 µM. hit rate 0.063% among 340,000; in the data active means inhibition above about 30%, passing the limit was not always enough
# IMP-1 inh-2: blocks IMP-1 metallo-beta-lactamase in VIM-2 selectivity screen. purified IMP-1, nitrocefin hydrolysis, epi-absorbance fluorescence. 1,300 tested, under 10 active. shares compounds with VIM-2 inh. AID 1856. inhibition, % at 5.6 µM; call rule not given here
# VIM-2 FRET ctr: VIM-2 FRET inhibition, artifact counter-screen. inhibition, % at 5.6 µM. hit rate 23% among 1,300. shares compounds with VIM-2 inh. purified VIM-2, CCF2 FRET substrate hydrolysis. AID 1857;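 active means inhibition above the mean of all tested compounds plus 3 SD, cut at about 19% in these data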
# TEM-1 inh: selectivity counter-screen for VIM-2 inhibitors: E. coli TEM-1 inhibitors; inhibition, % at 5.6 µM; shares compounds with VIM-2 inh; Purified TEM-1, nitrocefin hydrolysis, epi-absorbance fluorescence; AID 1866; hit rate 3% among 1,300;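 active means inhibition above that campaign's mean inhibition plus 3 SD, cut at about 0.46% in these data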
# Target sequence (P62593 whole entry, looked up): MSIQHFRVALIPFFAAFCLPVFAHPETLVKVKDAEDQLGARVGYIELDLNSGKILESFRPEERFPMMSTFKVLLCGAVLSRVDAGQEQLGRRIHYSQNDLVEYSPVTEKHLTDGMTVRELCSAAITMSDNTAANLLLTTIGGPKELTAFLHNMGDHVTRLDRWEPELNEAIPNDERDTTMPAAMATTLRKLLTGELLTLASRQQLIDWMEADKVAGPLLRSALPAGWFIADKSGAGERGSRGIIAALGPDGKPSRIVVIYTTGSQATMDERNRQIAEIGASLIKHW
# VIM-2 confirm 2: confirmation of P. aeruginosa VIM-2 metallo-beta-lactamase inhibitors | hit rate 96% among 1,300 | AID 2187 | shares compounds with VIM-2 inh | inhibition, % at 5.6 µM | purified VIM-2, nitrocefin hydrolysis, epi-absorbance;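 active means inhibition of the VIM-2 beta-lactamase enzyme above about 11% from the earlier first-round screen, limit read from the data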
# Numbers stand for hits; - = inactive; . = not tested or not shown.
SMILES,PDI inh,VIM-2 inh,PglD DTNB,IMP-1 inh-1,ERp5 block,PvdQ acylase,IMP-1 inh-2,VIM-2 FRET ctr,TEM-1 inh,VIM-2 confirm 2
CN(C)CCNC(=O)c1csc(Nc2cccc3ccccc23)n1,-,13.1,-,-,-,-,-,-,-,22.2
CCOC(=O)N1CCN(C2=C(NS(=O)(=O)c3ccc(Br)cc3)C(=O)c3ccccc3C2=O)CC1,-,.,-,.,-,.,.,.,.,.
CCN(CC)CCCNc1nc2cc(OC)c(OC)cc2c2nc(-c3cccnc3)nn12,-,22,-,-,.,-,-,-,-,42
CCc1cc(=O)oc2cc(C)cc(OCC(=O)NCCCn3ccnc3)c12,-,51.4,-,-,-,-,-,-,-,61.4
O=C(COc1ccc2c3c(c(=O)oc2c1)CCC3)N[C@@H](CSCc1ccccc1)C(=O)O,.,-,-,-,-,-,.,.,.,.
O=C1CN(S(=O)(=O)c2ccccc2)C[C@H]2[C@@H](c3ccc(C4=CCCC4)cc3)[C@@H](CO)N12,.,.,.,.,-,.,.,.,.,.
Cn1c(C(=O)N2CCCC2)cc2c(=O)n(C)c3ccccc3c21,.,-,-,-,-,-,.,.,.,.
CC(=O)Nc1ccc(Oc2nc(C(F)(F)F)nc3ccccc23)cc1,-,21.2,-,-,-,-,-,-,-,30.5
Cc1cc(OCC(=O)NCCN2CCOCC2)c2c(C)c(C)c(=O)oc2c1,-,19.1,-,-,-,-,-,-,-,29.2
CC(O)CNc1ccc(-c2nn(C)c(=O)c3ccccc23)cc1[N+](=O)[O-] (stereo unspecified),-,19,.,-,-,-,-,-,-,39
O=C(NNC(=O)c1ccc(Oc2cc(Cl)cc(Cl)c2)o1)c1ccccc1,-,-,.,-,-,-,.,.,.,.
CCOC(=O)c1cc(-c2ccc(/C=C3/C(=O)N(c4ccc(C(=O)O)cc4)N=C3C)o2)ccc1Cl,-,-,-,-,-,-,.,.,.,.
COc1cc(-c2nc(-c3ccc4c(c3)-c3ccccc3S4(=O)=O)c(-c3ccccc3)[nH]2)cc(OC)c1OC,-,-,.,-,.,-,.,.,.,.
C[C@H]1CN([C@@H](C)CO)C(=O)Cc2cc(N(C)C)ccc2O[C@@H]1CN(C)C(=O)Nc1ccc2c(c1)OCO2,.,.,-,.,-,.,.,.,.,.
CC(=O)c1ccc(Nc2nc(-c3cccnc3)cs2)cc1,-,14,-,-,-,-,-,-,-,15
Cc1cccc(NC(=O)Nc2ccc3c(c2)C(=O)N(C)[C@H]2CC[C@H](CC(=O)O)O[C@H]2CO3)c1,.,.,-,.,-,.,.,.,.,.
CC(Oc1ccc2c3c(c(=O)oc2c1)CCCC3)C(=O)NC1CC(C)(C)NC(C)(C)C1 (stereo unspecified),-,15,-,-,.,-,-,-,-,20
CCN1C(=O)CC(N2CCN(c3ccc(C(=O)c4ccccc4)cc3)CC2)C1=O (stereo unspecified),-,-,-,-,.,-,.,.,.,.
S=c1[nH]nc(-c2cccs2)n1C1CCCCC1,-,42,-,-,-,.,-,63,-,47
CO[C@@H]1CN(C)C(=O)c2cc(NC(=O)C3CC3)ccc2OC[C@@H](C)N(Cc2ccncc2)C[C@H]1C,.,.,-,.,-,.,.,.,.,.
O=C1C(=O)N(O)C2CCCCC2N1O (stereo unspecified),-,13.2,.,-,.,-,-,47.3,-,24.2
S=c1[nH]nc(-c2ccco2)n1Cc1ccccc1,-,26,-,-,.,-,-,59,-,40
CCN1CCN(c2ccc(NC(=O)c3ccc(Cl)c(N4CCCC4=O)c3)cc2)CC1,-,25.9,-,-,-,-,-,-,-,42.3
